Experimental data reported in ChEMBL document CHEMBL4052657, “Design, synthesis and biological evaluation of sulfonamide-substituted diphenylpyrimidine derivatives (Sul-DPPYs) as potent focal adhesion kinase (FAK) inhibitors with antitumor activity” (Bioorg Med Chem, 2017).

Columns and labels:
L02 = experiment: Antiproliferative activity against human LO2 cells after 72 hrs by CCK8 assay; conditions: L02, 72 h
Ramos = experiment: Antiproliferative activity against human Ramos cells after 72 hrs by CCK8 assay; assay type: functional, cell-based
In short: (§1)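 Cells in RPMI-1640 with 10% FBS and 1% penicillin-streptomycin, 37 °C, 5% CO2. Seeded at 3,000 to 5,000 cells/well and grown one day, then exposed to compound for 72 h at 1.25 to 40 µmol/L, five replicates per concentration. CCK-8 read-out is absorbance at 450 nm. Dose-response curves used five concentrations. IC50 is the mean of at least three separate experiments.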

ASPC1 = experiment: Antiproliferative activity against human AsPC1 cells after 72 hrs by CCK8 assay; conditions: ASPC1, 72 h
NCI-H1975 = experiment: Antiproliferative activity against gefitinib-resistant human NCI-H1975 cells harboring FAK after 72 hrs by CCK8 assay; assay type: functional, cell-based; conditions: NCI-H1975, 72 h; in short: as §1
BXPC-3 = experiment: Antiproliferative activity against human BxPC3 cells after 72 hrs by CCK8 assay; conditions: BXPC-3, 72 h
PANC-1 = experiment: Antiproliferative activity against human PANC1 cells after 72 hrs by CCK8 assay; conditions: PANC-1, 72 h

| IC50 (Ramos) | IC50 (ASPC1) | IC50 (NCI-H1975) | IC50 (BXPC-3) | IC50 (PANC-1) | Compound | IC50 (L02) |
| --- | --- | --- | --- | --- | --- | --- |
| > 10 µM | 26.8 µM | > 10 µM | 20.2 µM | 30.4 µM | Nc1ccn([C@@H]2O[C@H](CO)[C@@H](O)C2(F)F)c(=O)n1 [GEMCITABINE] | > 20 µM |
|  | 6.73 µM |  | 1.03 µM | > 20 µM | CNC(=O)c1ccccc1Nc1nc(Nc2ccc(N3CCOCC3)cc2OC)ncc1Cl | 5.37 µM |
| 19.8 µM | 2.75 µM | 6.29 µM | 14.2 µM | 3.61 µM | CNC(=O)c1ccccc1Nc1nc(Nc2ccc(Oc3ccc(NS(C)(=O)=O)cc3)cc2)ncc1Cl | 16.5 µM |
| 24.6 µM | 6.69 µM | 12.9 µM | 31.6 µM | 5.7 µM | CNC(=O)c1ccccc1Nc1nc(Nc2ccc(NS(=O)(=O)c3ccc(F)cc3)c(OC)c2)ncc1Cl | 19.7 µM |
| 9.1 µM | 3.49 µM | 4.28 µM | 24.1 µM | 1.8 µM | CNC(=O)c1ccccc1Nc1nc(Nc2ccc(NS(=O)(=O)c3ccc(OC)cc3)cc2)ncc1Cl | 8.37 µM |
